Assay results reported in ChEMBL document CHEMBL4513216, “Probing the Open Global Health Chemical Diversity Library for Multistage-Active Starting Points for Next-Generation Antimalarials” (ACS Infect Dis, 2020).

Test: Toxicity liver stage against HepG2, at 10uM
Type: cell-based
Parameters: test concentration 10 uM, cell line HepG2-A16-CD81EGFP
Conditions: human, HepG2-A16-CD81EGFP cells; read-out: INHIBITION
Summary of the method: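 Uninfected HepG2-A16-CD81EGFP cells, 3 × 10^3 per well, 1536-well, plated on prespotted compound at 10 μM final, parasite-free screening media added to match infected plates; puromycin 10 μM positive, DMSO 0.5% negative; run in parallel with 48 h PbLuc assay at 37 °C, 5% CO2; viability by CellTiter-Glo luminescence, normalized to controls.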

SMILES	cytotoxicity at 10 µM [%]
Cc1cccc2c1nc1n2[C@@H](CNC(=O)c2ccncc2)COC1	3.04
COCCn1c(-c2cccc(OC)c2)cnc1NC(=O)NC(C)C	4.04
Cc1ccc2oc(SCC(N)=O)nc2n1	9.65
Cc1ccc(Cl)cc1NCc1nc2[nH]c(C)c(C)c(=O)n2n1	-4.96
Cc1ccc(CN2CC(O)CN(C(=O)OCC(C)C)CC2=O)cc1 (stereo not drawn)	-3.09
CSc1nsc(SCC(=O)c2cc3c(cc2Cl)NC(=O)C3)n1	5.13
CCOC(=O)Cn1c(=O)nc(N)c2c(-c3ccc(OC)cc3)csc21	-33.2
CCCS(=O)(=O)N1CCOC2(CCCN(c3ccc(C)nn3)C2)C1 (stereo not drawn)	2.08
COCCNC(=O)[C@@H]1CCO[C@@H]2CCN(Cc3cnn(C)c3)C[C@@H]21	0.341
Cc1nn(C)cc1S(=O)(=O)NCC(C)Cn1cc(Cl)cn1 (stereo not drawn)	0.197
Cc1nn(C)cc1C(=O)NCc1csc(C2CC2)n1	-4.1
c1cc(C2CCN(c3cnccn3)CC2)ccn1	3.94
CN(C)Cc1cccc(-c2cccnc2C(=O)NCC2CC2)c1	1.59
Cc1cc2ccncc2n1CC1(O)CCN(C(=O)c2ccccn2)CC1	0.166
CC(C)=CCCC1(C)C=Cc2c(cc(C)n(CC(=O)O)c2=O)O1 (stereo not drawn)	-2.72
CN(C)[C@@H]1CN(C(=O)c2cc3ccc(F)cc3[nH]2)C[C@H]1O	1.05
COc1ccc(-c2cc(C(=O)NCCCn3ccnc3C)n(C)n2)cc1	-6.67
COCCN1CCCC(c2ncc(C(=O)N3CCOCC3)c(C)n2)C1 (stereo not drawn)	0.893
CC(C)Nc1nc(O)cc(C2CC(=O)N(Cc3ccccc3)C2)n1 (stereo not drawn)	-28.5
CN1CCOC(C)(C(=O)N2CCSCC2)C1 (stereo not drawn)	-9.71
O=C(C1CCN(c2cccnn2)C1)N1CCOCC1 (stereo not drawn)	-25.4

SMILES	cytotoxicity at 10 µM [%]
Cc1cc(N2CC(c3n[nH]c4nccnc34)C2)ncn1	-11.2
CC(C)C(=O)NC1CCCc2nc(N3CCOCC3)ncc21 (stereo not drawn)	10.2
COCC(=O)N1CCCC1c1cc(Nc2nnc(C)s2)nc(C)n1 (stereo not drawn)	-6.15
Cc1cc(NCCSc2nccn2C)n2ncnc2n1	17.5
CC(=O)N1CCCc2cc(Nc3nccn(C)c3=O)ccc21	-49.4
Brc1cnc(NCCCOC2CCOCC2)nc1	-5.2
O=C(O)CC(NC(=O)CCCc1cccs1)c1ccc(F)cc1 (stereo not drawn)	-2.99
NC(=O)C1=NN2C(=NS(=O)(=O)c3ccccc32)N1	7.58
COCc1nccc(C2CCCN(Cc3cccc(C#N)c3)C2)n1 (stereo not drawn)	18.7
Cc1ccc(N2CCCC(N(C)Cc3c(C)noc3C)C2)nn1 (stereo not drawn)	-14
O=C(NCCc1ccc(F)cc1)NC1CCCc2c1cnn2CCO (stereo not drawn)	-3.46
COc1ccc(-c2nnc(SC(C)C(N)=O)[nH]2)c(OC)c1 (stereo not drawn)	-15
CCN(Cc1cccc(F)c1)S(=O)(=O)N1CCOCC1	-1.71
CNS(=O)(=O)c1cc(C(=O)NC2COc3ccccc32)cc(C)c1C (stereo not drawn)	-1.51
CCC(CNC1CCN(C(=O)N(C)C)CC1)Oc1ccccc1C (stereo not drawn)	3.98
CS(=O)(=O)CCN(CCCO)C1CCc2ccccc21 (stereo not drawn)	7.37
O=C(Nc1ccccc1N1CCOC1=O)N1CCc2sccc2C1	-5.55
CCn1nc2c(cc1=O)CN(CC(=O)Nc1nccs1)CC2	-4.74
O=C(CCC1CCCO1)NCCc1ccccn1 (stereo not drawn)	-43.2
O=C(CCn1c(=O)oc2ccccc21)NCC(O)c1ccc(Cl)cc1 (stereo not drawn)	-1.25
O=C(Cc1ccccc1)NCCNS(=O)(=O)C1CCCCC1	-1.95

SMILES	cytotoxicity at 10 µM [%]
CC1c2ccsc2CCN1Cc1cc2c(cc1O)OCO2 (stereo not drawn)	11.7
Cn1cc(C(C)(O)CNc2ccc(C(F)(F)F)cn2)cn1 (stereo not drawn)	-44.3
c1cnn(CC2CCCCN2c2ncnc3sccc23)c1 (stereo not drawn)	9.48
Cc1nnc(C(C)NCC2(c3ccc(Cl)cc3)CCCC2)o1 (stereo not drawn)	8.29
CN(CCn1nc2ccccn2c1=O)CC(=O)N1CCCC1	7.08
COCCCN(CCOC)C(=O)Nc1ccccc1Br	5.86
Cc1ccc2c(n1)N(CCN(C)C)CCN(C(=O)N1CCOCC1)C2	-73.1
C[C@H]1CN(C(=O)c2ccc[nH]2)C[C@@]12CCN(c1ccsc1)C2=O	-77.4
Cn1cc(C2COC3(CCN(C(=O)c4ccc(F)cc4)CC3)C2)cn1 (stereo not drawn)	8.31
CCc1ccc(S(=O)(=O)N2CCC3(CC(C(=O)NC)=NO3)C2)cc1 (stereo not drawn)	-2.16
CC(=O)Nc1ccc(Cl)c(C(=O)N(C)C(C)c2ccon2)c1 (stereo not drawn)	-48.7
COc1ccccc1-c1ncc(CN2CCC3(CCN(C)C3)CC2)cn1	3.92
CC(C)CS(=O)(=O)CCNC(=O)Nc1cccc2ncccc12	-11
O=C(O)[C@@]12CN(c3cnccn3)C[C@@H]1CN(C1CCOCC1)C2	1.92
CCCN1CCC(N2CCN(c3cccc(C)n3)CC2)CC1	-10.8
CC(=O)N1CCc2c(nc(N(C)C)nc2NCCCn2ccnc2)C1	-7.28
CC(C)N1CCCn2nc(C(=O)NCCc3c[nH]cn3)cc2C1	14.2
C/C=C(\C)CN1C[C@H](NC(=O)CN2CCCC2=O)[C@@H](c2ccc(C)o2)C1	10.8
CCc1nnc2n1CCN(C(=O)c1cc3ccccc3[nH]1)C2	4.38
Cc1cc(C)n(CC2CN(CC(=O)NC(C3CC3)C3CC3)CCO2)n1 (stereo not drawn)	-0.544
CC(C)c1nc(CN(C)C2CCCN(c3cccnn3)C2)no1 (stereo not drawn)	-9.92

SMILES	cytotoxicity at 10 µM [%]
CCOc1ccc(Cl)c(C(=O)N2CCCSCC2)n1	-4.03
COc1ccnc(N2CCN(C(=O)c3cccc(C#N)c3)CC2)n1	-18.2
c1csc(-c2noc(CNCCn3cccn3)n2)c1	-8.21
Cc1nc(CN(C)C2CCN(CC3CCC3)C2)no1 (stereo not drawn)	-8.19
CN1CCN(c2cc(CNC(=O)c3cccnc3O)ccn2)CC1	-5.42
CC(C)C(=O)NC1CCCN(C(=O)c2cc(Cl)ccc2O)C1 (stereo not drawn)	-11.4
Cc1nccc(-c2cccc(NCC(=O)N3CCNC3=O)c2)n1	1.9
CC(=O)NCCNC(=O)CN1CCN(Cc2nccn2C)C(C)C1 (stereo not drawn)	-6.73
O=C(CCCNC(=O)C1CC1)Nc1cnn(-c2ccccc2Cl)c1	-12.3
Cn1ccc(C(=O)NC2CCN(c3ncccn3)CC2)cc1=O	-7.32
CC(O)CN1CCN(C(=O)c2ccc(Cn3cccc3)cc2)CC1 (stereo not drawn)	-5.75
CC(NC(=O)CCCOc1ccccc1)c1nnc2n1CCCCC2 (stereo not drawn)	-9.51
c1cc(NCc2ccncc2)nc(C2CCCNC2)c1 (stereo not drawn)	-1.83
O=C(CC1CC1)N[C@@H]1CN(Cc2ccccn2)C[C@@H]2CCCO[C@@H]21	6.09
Cn1cc(CN2CCCC3(CCCCN3S(C)(=O)=O)C2)cn1 (stereo not drawn)	-76.3
O=C1COC2(CCN(Cc3cccnc3)CC2)CN1	2.78
Cc1ccc(CNCC2Cn3nnc(-c4cccc(F)c4)c3CO2)o1 (stereo not drawn)	-0.617
CCOCC1CN(Cc2cnn(C)c2)Cc2nn(C)cc21 (stereo not drawn)	2.37
Cc1ncnc2c1CCN(CC1CCOC1)CC2 (stereo not drawn)	-67.2
O=C(NC[C@]12COC[C@H]1CN(Cc1ccncc1)C2)c1ccco1	8.75
